# Laboratory results reported in ChEMBL document CHEMBL1137781, “Synthesis and preclinical evaluation of novel PET probes for P-glycoprotein function and expression” (J Med Chem, 2009).
# Columns and labels:
# [1] = Biodistribution in Wistar rat medulla at 11+/-2 MBq, iv after 80 mins; format: ADME, organism-based, Medulla of organ; settings: in vivo
# In short: (§1)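 Male Wistar rats (12 h light/dark, chow ad libitum) were fitted with a femoral arterial cannula under isoflurane. They were pretreated via tail vein with saline, cyclosporin A (50 mg/kg), or nonradioactive tracer compound (15 mg/kg; 10 mg/mL in saline with 35% ethanol). The 11C tracer was then given via penile vein, followed by 76 min microPET. Animals were then terminated; excised tissues were weighed and gamma-counted with decay correction. Values are SUVs (tissue MBq/g × body weight g / injected MBq).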
# Pons [2] = assay: Biodistribution in Wistar rat pons at 11+/-2 MBq, iv after 80 mins; format: ADME, organism-based; settings: in vivo
# Bone [3] = assay: Biodistribution in Wistar rat bone at 11+/-2 MBq, iv after 80 mins; format: ADME, organism-based, Bone element; settings: in vivo
# Colon [4] = assay: Biodistribution in Wistar rat colon at 11+/-2 MBq, iv after 80 mins; format: ADME, organism-based; settings: in vivo; in short: as §1
# Duodenum = assay: Biodistribution in Wistar rat duodenum at 11+/-2 MBq, iv after 80 mins; format: ADME, organism-based; settings: in vivo; in short: as §1
# Heart [5] = assay: Biodistribution in Wistar rat heart at 11+/-2 MBq, iv after 80 mins; format: ADME, organism-based; settings: in vivo; in short: as §1
# Ileum [6] = assay: Biodistribution in Wistar rat ileum at 11+/-2 MBq, iv after 80 mins; format: ADME, organism-based; settings: in vivo; in short: as §1
# Kidney [7] = assay: Biodistribution in Wistar rat kidney at 11+/-2 MBq, iv after 80 mins; format: ADME, organism-based; settings: in vivo; in short: as §1
# Liver [8] = assay: Biodistribution in Wistar rat liver at 11+/-2 MBq, iv after 80 mins; format: ADME, organism-based; settings: in vivo; in short: as §1
# [9] = Biodistribution in 15 mg/kg unlabeled 6,7-dimethoxy-2-(3-(5-methoxy-3,4-dihydronaphthalen-1(2H)-ylidene)propyl)-1,2,3,4-tetrahydroisoquinoline pretreated Wistar rat amygdala at 13+/-2 MBq, iv after 80 mins; format: ADME, organism-based; set-up: dose 15 mg/kg, route intravenous; settings: in vivo
# In short: (§2)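 Male Wistar rats given saline or unlabeled compound via tail vein: 15 mg/kg, dissolved at 10 mg/mL in saline with 35% ethanol. [11C] tracer (8-15 MBq) then given via penile vein. After microPET scanning the anesthetized rats were killed. Tissues were excised and weighed, and blood was spun for plasma and cell fraction. γ counting with decay correction. Results as SUV (tissue MBq/g × body weight/injected dose).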
# [10] = Biodistribution in 15 mg/kg unlabeled 6,7-dimethoxy-2-(3-(5-methoxy-3,4-dihydronaphthalen-1(2H)-ylidene)propyl)-1,2,3,4-tetrahydroisoquinoline pretreated Wistar rat bulbus olfactorius at 13+/-2 MBq, iv after 80 mins; format: ADME, organism-based, Olfactory bulb; set-up: dose 15 mg/kg, route intravenous; settings: in vivo; in short: as §2
# [11] = Biodistribution in 15 mg/kg unlabeled 6,7-dimethoxy-2-(3-(5-methoxy-3,4-dihydronaphthalen-1(2H)-ylidene)propyl)-1,2,3,4-tetrahydroisoquinoline pretreated Wistar rat cingulate cortex at 13+/-2 MBq, iv after 80 mins; format: ADME, organism-based; set-up: dose 15 mg/kg, route intravenous; settings: in vivo; in short: as §2
# [12] = Biodistribution in 15 mg/kg unlabeled 6,7-dimethoxy-2-(3-(5-methoxy-3,4-dihydronaphthalen-1(2H)-ylidene)propyl)-1,2,3,4-tetrahydroisoquinoline pretreated Wistar rat entorhinal cortex at 13+/-2 MBq, iv after 80 mins; format: ADME, organism-based; set-up: dose 15 mg/kg, route intravenous; settings: in vivo; in short: as §2
# [13] = Biodistribution in 15 mg/kg unlabeled 6,7-dimethoxy-2-(3-(5-methoxy-3,4-dihydronaphthalen-1(2H)-ylidene)propyl)-1,2,3,4-tetrahydroisoquinoline pretreated Wistar rat frontal cortex at 13+/-2 MBq, iv after 80 mins; format: ADME, organism-based; set-up: dose 15 mg/kg, route intravenous; settings: in vivo; in short: as §2
# [14] = Biodistribution in 15 mg/kg unlabeled 6,7-dimethoxy-2-(3-(5-methoxy-3,4-dihydronaphthalen-1(2H)-ylidene)propyl)-1,2,3,4-tetrahydroisoquinoline pretreated Wistar rat medulla at 13+/-2 MBq, iv after 80 mins; format: ADME, organism-based, Medulla of organ; set-up: dose 15 mg/kg, route intravenous; settings: in vivo; in short: as §2
# Pons [15] = assay: Biodistribution in 15 mg/kg unlabeled 6,7-dimethoxy-2-(3-(5-methoxy-3,4-dihydronaphthalen-1(2H)-ylidene)propyl)-1,2,3,4-tetrahydroisoquinoline pretreated Wistar rat pons at 13+/-2 MBq, iv after 80 mins; format: ADME, organism-based; set-up: dose 15 mg/kg, route intravenous; settings: in vivo; in short: as §2
# Bone [16] = assay: Biodistribution in 15 mg/kg unlabeled 6,7-dimethoxy-2-(3-(5-methoxy-3,4-dihydronaphthalen-1(2H)-ylidene)propyl)-1,2,3,4-tetrahydroisoquinoline pretreated Wistar rat bone at 13+/-2 MBq, iv after 80 mins; format: ADME, organism-based, Bone element; set-up: dose 15 mg/kg, route intravenous; settings: in vivo; in short: as §2
# Colon [17] = assay: Biodistribution in 15 mg/kg unlabeled 6,7-dimethoxy-2-(3-(5-methoxy-3,4-dihydronaphthalen-1(2H)-ylidene)propyl)-1,2,3,4-tetrahydroisoquinoline pretreated Wistar rat colon at 13+/-2 MBq, iv after 80 mins; format: ADME, organism-based; set-up: dose 15 mg/kg, route intravenous; settings: in vivo; in short: as §2
# [18] = Biodistribution in 15 mg/kg unlabeled 6,7-dimethoxy-2-(3-(5-methoxy-3,4-dihydronaphthalen-1(2H)-ylidene)propyl)-1,2,3,4-tetrahydroisoquinoline pretreated Wistar rat fat at 13+/-2 MBq, iv after 80 mins; format: ADME, organism-based, Adipose tissue; set-up: dose 15 mg/kg, route intravenous; settings: in vivo; in short: as §2
# Heart [19] = assay: Biodistribution in 15 mg/kg unlabeled 6,7-dimethoxy-2-(3-(5-methoxy-3,4-dihydronaphthalen-1(2H)-ylidene)propyl)-1,2,3,4-tetrahydroisoquinoline pretreated Wistar rat heart at 13+/-2 MBq, iv after 80 mins; format: ADME, organism-based; set-up: dose 15 mg/kg, route intravenous; settings: in vivo; in short: as §2
# Ileum [20] = assay: Biodistribution in 15 mg/kg unlabeled 6,7-dimethoxy-2-(3-(5-methoxy-3,4-dihydronaphthalen-1(2H)-ylidene)propyl)-1,2,3,4-tetrahydroisoquinoline pretreated Wistar rat ileum at 13+/-2 MBq, iv after 80 mins; format: ADME, organism-based; set-up: dose 15 mg/kg, route intravenous; settings: in vivo; in short: as §2
# Kidney [21] = assay: Biodistribution in 15 mg/kg unlabeled 6,7-dimethoxy-2-(3-(5-methoxy-3,4-dihydronaphthalen-1(2H)-ylidene)propyl)-1,2,3,4-tetrahydroisoquinoline pretreated Wistar rat kidney at 13+/-2 MBq, iv after 80 mins; format: ADME, organism-based; set-up: dose 15 mg/kg, route intravenous; settings: in vivo; in short: as §2
# Liver [22] = assay: Biodistribution in 15 mg/kg unlabeled 6,7-dimethoxy-2-(3-(5-methoxy-3,4-dihydronaphthalen-1(2H)-ylidene)propyl)-1,2,3,4-tetrahydroisoquinoline pretreated Wistar rat liver at 13+/-2 MBq, iv after 80 mins; format: ADME, organism-based; set-up: dose 15 mg/kg, route intravenous; settings: in vivo; in short: as §2
# Muscle tissue = assay: Biodistribution in 15 mg/kg unlabeled 6,7-dimethoxy-2-(3-(5-methoxy-3,4-dihydronaphthalen-1(2H)-ylidene)propyl)-1,2,3,4-tetrahydroisoquinoline pretreated Wistar rat muscle at 13+/-2 MBq, iv after 80 mins; format: ADME, organism-based; set-up: dose 15 mg/kg, route intravenous; settings: in vivo; in short: as §2
# Pancreas = assay: Biodistribution in 15 mg/kg unlabeled 6,7-dimethoxy-2-(3-(5-methoxy-3,4-dihydronaphthalen-1(2H)-ylidene)propyl)-1,2,3,4-tetrahydroisoquinoline pretreated Wistar rat pancreas at 13+/-2 MBq, iv after 80 mins; format: ADME, organism-based; set-up: dose 15 mg/kg, route intravenous; settings: in vivo; in short: as §2
# [23] = Biodistribution in 15 mg/kg unlabeled 6,7-dimethoxy-2-(3-(5-methoxy-3,4-dihydronaphthalen-1(2H)-ylidene)propyl)-1,2,3,4-tetrahydroisoquinoline pretreated Wistar rat red blood cells at 13+/-2 MBq, iv after 80 mins; format: ADME, organism-based, Erythrocyte; set-up: dose 15 mg/kg, route intravenous; settings: in vivo; in short: as §2
# Spleen = assay: Biodistribution in 15 mg/kg unlabeled 6,7-dimethoxy-2-(3-(5-methoxy-3,4-dihydronaphthalen-1(2H)-ylidene)propyl)-1,2,3,4-tetrahydroisoquinoline pretreated Wistar rat spleen at 13+/-2 MBq, iv after 80 mins; format: ADME, organism-based; set-up: dose 15 mg/kg, route intravenous; settings: in vivo; in short: as §2
# Plasma = assay: Biodistribution in Wistar rat plasma at 11+/-2 MBq, iv after 60 mins; format: ADME, organism-based; settings: in vivo, 1 h
# In short: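 Male Wistar rats under isoflurane with a femoral arterial cannula; saline pretreatment via tail vein. Carbon-11 tracer (8–15 MBq, diluted in saline) injected into the penile vein during microPET. 14 arterial samples were drawn from 15 s to 60 min, plasma was separated by centrifugation, and radioactivity was gamma-counted. Results are given as SUV (tissue MBq/g × body weight/injected dose).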
# Cerebellum = assay: Biodistribution in Wistar rat cerebellum at 11+/-2 MBq, iv after 80 mins; format: ADME, organism-based; settings: in vivo
smiles,measurement,setting,value
COc1cc2c(cc1OC)CN(CC/C=C1\CCCc3c(O[11CH3])cccc31)CC2,SUV,[1],0.46
same,SUV,Pons [2],0.6
same,SUV,Bone [3],0.78
same,SUV,Colon [4],1.85
same,SUV,Duodenum,3.06
same,SUV,Heart [5],0.48
same,SUV,Ileum [6],1.94
same,SUV,Kidney [7],1.53
same,SUV,Liver [8],1.75
same,SUV,[9],0.44
same,SUV,[10],0.4
same,SUV,[11],0.31
same,SUV,[12],0.49
same,SUV,[13],0.37
same,SUV,[14],0.46
same,SUV,Pons [15],0.5
same,SUV,Bone [16],0.81
same,SUV,Colon [17],0.74
same,SUV,[18],0.36
same,SUV,Heart [19],0.68
same,SUV,Ileum [20],0.91
same,SUV,Kidney [21],1.3
same,SUV,Liver [22],2.34
same,SUV,Muscle tissue,0.45
same,SUV,Pancreas,2.73
same,SUV,[23],0.3
same,SUV,Spleen,1.72
same,SUV,Plasma,0.49
same,SUV,Cerebellum,0.79
